Screens as filed in PubChem.
The list is not random: actives were taken first. Their share in the collection is about 2.6%.
MC4R ag barr: agonists of human melanocortin 4 receptor (MC4R) beta-arrestin; U2OS MC4R beta-arrestin complementation, luminescence; percent of melanotan II response, DMSO zero; AID 540308; P32245; 0.98% of 360,000 active; activation, % at 8.9 µM;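 active = activation above a per-plate cutoff, the mean activation of sample wells on that plate plus 3 SD, cut at about 8% in these data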
Target sequence (P32245 whole entry, looked up): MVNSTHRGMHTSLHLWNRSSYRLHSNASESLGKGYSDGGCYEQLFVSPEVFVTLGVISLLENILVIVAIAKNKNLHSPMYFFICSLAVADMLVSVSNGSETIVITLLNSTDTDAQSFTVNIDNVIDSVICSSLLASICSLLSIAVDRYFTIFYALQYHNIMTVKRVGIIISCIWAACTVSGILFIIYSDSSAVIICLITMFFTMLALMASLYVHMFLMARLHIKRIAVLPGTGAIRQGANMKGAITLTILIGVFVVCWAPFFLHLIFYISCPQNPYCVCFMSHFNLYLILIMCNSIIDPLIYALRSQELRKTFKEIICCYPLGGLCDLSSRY
ABCB6 inh MLPCN: blocks the human ABCB6 transporter. K562-ABCB6 porphyrin accumulation, flow cytometry, 1 h; active compounds read low. fluorescence ratio to DMSO, % at 10 µM. 0.19% of 360,000 active;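 active = fluorescence ratio to DMSO below 75%, the collection mean minus 3 SD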;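 also: signal is porphyrin accumulated inside mitochondria; 100% equals median channel fluorescence of DMSO control wells; lower ratio means ABCB6 inhibition with less porphyrin fluorescence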
Tb MetRS inh: Trypanosoma brucei MetRS inhibition; purified T. brucei MetRS, ATP depletion, Kinase-Glo luminescence; 0.4% of 360,000 active; inhibition, % at 11.9 µM;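 active = inhibition above a per-plate cutoff of the control wells' mean inhibition plus 3 SD, cut at about 5.5% in these data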;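 also: 0% = DMSO wells median and 100% = median of wells with control inhibitor compound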
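System: purified T. brucei MetRS enzyme / Detection: Kinase-Glo luciferase luminescence reporting remaining unconsumed ATP / Medium: HEPES buffer with MgCl2, KCl, DTT, spermine, BSA, pyrophosphatase / Replication: singlicate, one well per compound / Evaluation: percent inhibition relative to median high and low control wells / Schedule: 2 h aminoacylation at 25 °C after 15 min preincubation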
Exocytosis inh: lytic granule exocytosis inhibition; TALL-104 LAMP-1 surface exposure, flow cytometry; cells stimulated with thapsigargin and PMA; 0.66% of 360,000 active; inhibition, % at 10 µM;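 active = inhibition above about 55%, limit read from the data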
MC4R antag cAMP: antagonists of human melanocortin 4 receptor (MC4R); AID 540295; MC4R-expressing cells, MTII-stimulated cAMP, LANCE TR-FRET; inhibition, % at 6.5 µM; P32245; 0.48% of 360,000 active;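 active = inhibition above its plate's cutoff, the mean of tested wells on that plate plus 3 SD, cut at about 29% in these data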;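 also: 0% = Melanotan II alone and 100% = Melanotan II plus saturating MCL0020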
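Assay system: U2OS cells stably expressing human melanocortin 4 receptor (MC4R) / Dosing: 6.5 µM / Timing: compound 30 min, challenge 1 h, detection 1 h / Measured by: Eu-cAMP/anti-cAMP TR-FRET, emission 671 nm / Replicates: singlicate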
iPSC survival up: increases survival of single human iPS cells. hiPSC single-cell survival, ATPlite luminescence; 100% = ROCK inhibitor wells, 0% = DMSO. survival enhancement, % at 20 µM. 0.044% of 360,000 active. AID 602274; in the data active = survival enhancement above about 18%;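 also: cells exposed to compounds for 16 hours before the ATP read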
U2OS cAMP counter: U2OS forskolin cAMP inhibition counter-screen. shares compounds with MC4R antag cAMP. 26% of 1,600 active. AID 602193. inhibition, % at 6.5 µM. parental U2OS, LANCE TR-FRET;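 active = mean inhibition over triplicates above the low-control well mean plus 3 SD, set per campaign, cut at about 13% in these data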;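 also: signal is single emission at 671 nm which falls as cellular cAMP rises; 0% = forskolin-stimulated wells and 100% = buffer without forskolin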
MC4R cAMP antag: human MC4R cAMP antagonism confirmation. MC4R-expressing cells, MTII-stimulated cAMP, TR-FRET. 27% of 1,600 active. inhibition, % at 6.5 µM. AID 602195. shares compounds with MC4R antag cAMP; in the data active = inhibition above about 29%;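 also: 0% = agonist stimulated wells alone and 100% = agonist stimulated wells plus saturating reference antagonist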
The depositor's hits bear a star.

CCn1ncc(CN2CCC(Oc3cc(C(=O)NC4CC4)ccc3OC)CC2)c1C was read as MC4R ag barr -3, ABCB6 inh MLPCN 96, Tb MetRS inh 0, Exocytosis inh -1, MC4R antag cAMP -1 and iPSC survival up 0.
Screening COc1cc(C2NCC(c3ccc(Cl)cc3Cl)c3c2[nH]c2ccccc32)cc(OC)c1OC (stereo unspecified) returned MC4R ag barr 6, ABCB6 inh MLPCN 101, Tb MetRS inh 0, Exocytosis inh -1, MC4R antag cAMP 36*, iPSC survival up -1, U2OS cAMP counter 6 and MC4R cAMP antag 11.
Screening Cc1cccnc1NC(=O)C(C)N1C(=O)c2ccccc2C1=O (stereo unspecified) returned MC4R ag barr 1, ABCB6 inh MLPCN 97, Tb MetRS inh 0, Exocytosis inh 3, MC4R antag cAMP 31*, iPSC survival up 2, U2OS cAMP counter -5 and MC4R cAMP antag -18.
For COc1ccc(C(=O)/C=C/C(=O)N(CC(=O)NC2CCCCC2)CC2CCCO2)c(O)c1 (stereo unspecified) the results were MC4R ag barr -5, ABCB6 inh MLPCN 99, Tb MetRS inh -1, Exocytosis inh 34, MC4R antag cAMP 15 and iPSC survival up -2.
For Cc1cc(C)n(-c2nnc(NC34CC5CC(CC(C5)C3)C4)nn2)n1 the results were MC4R ag barr 0, ABCB6 inh MLPCN 99, Tb MetRS inh 0, Exocytosis inh 20, MC4R antag cAMP 29*, iPSC survival up -1, U2OS cAMP counter -2 and MC4R cAMP antag 0.
Screening Cc1ccc(S(=O)(=O)N2CCOCC2)cc1C(=O)N1CCN(S(=O)(=O)c2cccs2)CC1 returned MC4R ag barr 2, ABCB6 inh MLPCN 101, Tb MetRS inh 0, Exocytosis inh 10, MC4R antag cAMP 5 and iPSC survival up 0.
C[C@H]1Cn2cnc(C(=O)Nc3ccccc3)c2C(=O)N1 was read as MC4R ag barr -1, ABCB6 inh MLPCN 101, Tb MetRS inh 0, Exocytosis inh -7, MC4R antag cAMP 31*, iPSC survival up -2, U2OS cAMP counter -1 and MC4R cAMP antag -1.
Screening COC(=O)c1sc(-c2ccc(Cl)cc2)cc1NC(=O)/C=C/C(=O)O returned MC4R ag barr 1, ABCB6 inh MLPCN 95, Tb MetRS inh 1, Exocytosis inh 19, MC4R antag cAMP 47*, iPSC survival up -1, U2OS cAMP counter 13* and MC4R cAMP antag 20.
`CC(C)C1CC(CCNCc2ccc3c(c2)OCO3)(c2ccccc2)CCO1` (stereo unspecified) gave MC4R ag barr 3, ABCB6 inh MLPCN 94, Tb MetRS inh 0, Exocytosis inh 2, MC4R antag cAMP 34*, iPSC survival up -1, U2OS cAMP counter 0 and MC4R cAMP antag 41*.
Screening O=[N+]([O-])c1cccnc1S(=O)(=O)c1ccccc1 returned MC4R ag barr 2, ABCB6 inh MLPCN 103, Tb MetRS inh 0, Exocytosis inh inconclusive, MC4R antag cAMP 33*, iPSC survival up -1, U2OS cAMP counter 14* and MC4R cAMP antag 38*.
`CCOc1ccc(C(=O)C(C)OC(=O)Cn2[nH]c(=O)c3ccccc3c2=O)cc1` (stereo unspecified) gave MC4R ag barr 2, ABCB6 inh MLPCN 99, Tb MetRS inh -1, Exocytosis inh -12, MC4R antag cAMP 2 and iPSC survival up 0.
COc1cc(N2C(=O)C=CC2=O)ccc1N1C(=O)C=CC1=O was read as MC4R ag barr -4, ABCB6 inh MLPCN 101, Tb MetRS inh 0, Exocytosis inh 82*, MC4R antag cAMP 103*, iPSC survival up 0, U2OS cAMP counter 62* and MC4R cAMP antag 79*.
For O=c1sc(N2CCN(c3ccc(F)cc3)CC2)nc2ccsc12 the results were MC4R ag barr 6, ABCB6 inh MLPCN 98, Tb MetRS inh 0, Exocytosis inh 9, MC4R antag cAMP active, iPSC survival up 1, U2OS cAMP counter -3 and MC4R cAMP antag 2.
O=C(NCc1cccnc1)c1ccc2sc([C@@H]3O[C@H](CO)[C@H](O)[C@H](O)[C@H]3O)nc2c1 was read as MC4R ag barr -2, ABCB6 inh MLPCN 93, Tb MetRS inh 0, Exocytosis inh 2, MC4R antag cAMP 2 and iPSC survival up 17.
Screening CS(=O)(=O)c1ccc(Cl)c(NC(=O)CSc2nc3ccccc3c(=O)n2CCCN2CCOCC2)c1 returned MC4R ag barr -1, ABCB6 inh MLPCN 103, Tb MetRS inh -1, Exocytosis inh 7, MC4R antag cAMP 31*, iPSC survival up 0, U2OS cAMP counter 2 and MC4R cAMP antag -1.
Screening Cn1c(=N)n(CC(=O)c2ccc(Br)s2)c2ccccc21 returned MC4R ag barr 2, ABCB6 inh MLPCN 93, Tb MetRS inh 2, Exocytosis inh 0, MC4R antag cAMP -5 and iPSC survival up -4.
Cc1ccc(OCC(=O)NC(=S)Nc2cccc(C)n2)cc1 was read as MC4R ag barr 2, ABCB6 inh MLPCN 102, Tb MetRS inh -1, Exocytosis inh 0, MC4R antag cAMP -4 and iPSC survival up 0.
`CCn1cc(C(=O)O)c(=O)c2cnc(N3CCN(C(=S)Nc4ccccc4)CC3)nc21` gave MC4R ag barr 5, ABCB6 inh MLPCN 99, Tb MetRS inh -1, Exocytosis inh -2, MC4R antag cAMP 31*, iPSC survival up -1, U2OS cAMP counter -1 and MC4R cAMP antag -10.
Cc1ccc(N2C(=O)c3cccc([N+](=O)[O-])c3C2=O)cc1C was read as MC4R ag barr -1, ABCB6 inh MLPCN 85, Tb MetRS inh -1, Exocytosis inh 2, MC4R antag cAMP 42*, iPSC survival up 1, U2OS cAMP counter 23* and MC4R cAMP antag 45*.
Screening CC(C)(C)OC(=O)CNC(=O)c1nc[nH]c1C(=O)N1CCN(C(=O)OC(C)(C)C)CC1 returned MC4R ag barr 1, ABCB6 inh MLPCN 103, Tb MetRS inh 0, Exocytosis inh -3, MC4R antag cAMP 7 and iPSC survival up -1.
For S=c1[nH]c(-c2ccccc2)cn1/N=C/c1cccc2ccccc12 the results were MC4R ag barr 0, ABCB6 inh MLPCN 97, Tb MetRS inh 0, Exocytosis inh 2, MC4R antag cAMP 29*, iPSC survival up -2, U2OS cAMP counter 1 and MC4R cAMP antag -6.
Screening COc1cc(-c2cc(C(=O)Nc3ccc(C)c(S(=O)(=O)N4CCOCC4)c3)c3ccccc3n2)cc(OC)c1OC returned MC4R ag barr 0, ABCB6 inh MLPCN 100, Tb MetRS inh 0, Exocytosis inh 1, MC4R antag cAMP 32*, iPSC survival up 3, U2OS cAMP counter 4 and MC4R cAMP antag 13.
